Results reported in ChEMBL document CHEMBL5390213 (ACS Med Chem Lett, 2023).
Activity calls are given as the source filed them. The rule behind the calls is not given here.

How the values were obtained:
CHP-134 [1] = assay: Growth inhibition of MYCN-amplified human CHP-134 cells assessed as reduction in cell viability measured after 3 days by Celltiter-glo assay; type: functional; conditions: CHP-134, 72 h, time 3 day
In short: (§1)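 MYCN-amplified Kelly and CHP-134 neuroblastoma cells were exposed to a nine-point serial dilution for 3 days. Viability was read by CellTiter-Glo and normalized to DMSO-treated cells, and GI50 was calculated. Values are reported with standard error of the mean. The highest dose tested was 5.00 or 2.50 μM.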

[2] = Growth inhibition of MYCN-amplified human Kelly cells assessed as reduction in cell viability measured after 3 days by Celltiter-glo assay; type: functional; conditions: 72 h, time 3 day; in short: as §1
[3] = Microsomal stability in human liver microsomes assessed as half life; type: ADME, Microsome
Kelly [4] = assay: Induction of cell cycle arrest in human Kelly cells assessed as increase in cyclin B1 expression at 100 nM measured after 24 hrs by Western blot analysis; type: functional, cell-based
In short: (§2)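 Lysates immunoblotted for mitotic markers cyclin B1 and histone H3 phosphorylated at Ser10. GAPDH used as loading control. Levels compared against DMSO vehicle.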

CHP-134 [5] = assay: Induction of cell cycle arrest in human CHP-134 cells assessed as increase in cyclin B1 expression level at 100 nM measured after 24 hrs by Western blot analysis; type: functional, cell-based; in short: as §2
Kelly [6] = assay: Induction of cell cycle arrest in human Kelly cells assessed as increase in phospho-histone H3 expression at 100 nM measured after 24 hrs by Western blot analysis; type: functional, cell-based; in short: as §2
CHP-134 [7] = assay: Induction of cell cycle arrest in human CHP-134 cells assessed as increase in phospho-histone H3 expression at 100 nM measured after 24 hrs by Western blot analysis; type: functional, cell-based; in short: as §2
Kelly [8] = assay: Induction of cell cycle arrest in human Kelly cells assessed as increase in phospho-histone H3 expression at 500 nM measured after 24 hrs by Western blot analysis; type: functional, cell-based
In short: (§3)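 Protein lysates were immunoblotted for the mitotic markers cyclin B1 and histone H3 phosphorylated at Ser10, with GAPDH as the loading control.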

CHP-134 [9] = assay: Induction of cell cycle arrest in human CHP-134 cells assessed as increase in phospho-histone H3 expression at 500 nM measured after 24 hrs by Western blot analysis; type: functional, cell-based; in short: as §3
Tubulin (Homo sapiens) [10] = target: T1, Tubulin (Homo sapiens) (UniProt P68371+Q9H4B7+P0DPH7+P68366+Q13509+Q71U36+P04350+Q3ZCM7+P07437+P68363+Q9BQE3+Q6PEY2+Q13885+Q9BVA1+Q9BUF5); assay: Inhibition of tubulin polymerization (unknown origin) assessed as destabilization of microtubule formation at 5 uM incubated for 45 mins by plate reader analysis; type: protein-complex assay
Kelly [11] = assay: Effect on cell cycle distribution in human Kelly cells at 500 nM measured after 24 hrs by PI/RNAse staining based flow cytometric analysis; type: functional
In short: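 Kelly cells were treated with 500 nM compound or DMSO for 24 h. Cell cycle phase distribution was then profiled and quantified, with n = 3 biological replicates and standard error shown.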

Kelly [12] = assay: Induction of cell cycle arrest in human Kelly cells assessed as increase in cyclin B1 expression at 500 nM measured after 24 hrs by Western blot analysis; type: functional, cell-based; in short: as §3
CHP-134 [13] = assay: Induction of cell cycle arrest in human CHP-134 cells assessed as increase in cyclin B1 expression level at 500 nM measured after 24 hrs by Western blot analysis; type: functional, cell-based; in short: as §3
SK-N-BE(2)-C = assay: Antiproliferative activity against MYCN-amplified human SK-N-BE(2)-C cells assessed as reduction in cell viability measured after 3 days by Cell titer-glo assay; type: functional, cell-based; conditions: time 3.0 day
Tubulin (Homo sapiens) [14] = target: T1, Tubulin (Homo sapiens); assay: Disruption of microtubule network in human Kelly cells at 500 nM incubated for 24 hrs by DAPI staining based immunofluorescence analysis; type: cell-based
In short: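 Cells were then immunostained for α-tubulin (Alexa-488), with nuclei counterstained by DAPI. The microtubule network was examined in representative images.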

Kelly [15] = assay: Induction of cell cycle arrest in human Kelly cells assessed as accumulation of cells in G2/M phase at 100 nM measured after 24 hrs by PI/RNAse staining based flow cytometric analysis; type: functional
In short: (§4)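 Cell cycle phase distribution, including G2/M fraction, quantified. n = 3 biological replicates, standard error. Unpaired two-tailed t test.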

CHP-134 [16] = assay: Induction of cell cycle arrest in human CHP-134 cells at 100 nM measured after 24 hrs by PI/RNAse staining based flow cytometric analysis; type: functional; in short: as §4
Tubulin (Homo sapiens) [17] = target: T1, Tubulin (Homo sapiens); assay: Disruption of microtubule network in human Kelly cells at 100 nM incubated for 24 hrs by DAPI staining based immunofluorescence analysis; type: cell-based
In short: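 Immunostained for α-tubulin (Alexa-488) with DAPI nuclear counterstain. Microtubule network integrity and tubulin compaction around nuclei assessed from representative images.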

Row | Structure (SMILES) | GI50 (CHP-134 [1]) | GI50 [2] | further results
1 | COc1cc(-c2cccn3cc(-c4ccc(Cl)cc4)nc23)cc(OC)c1OC | 1620 nM | 3420 nM | –
2 | COc1cc(-c2cccc3nc(-c4ccc(C)cc4)cn23)cc(OC)c1OC | 3320 nM | 4920 nM | –
3 | COc1cc2c(c(OC)c1OC)-c1ccc(OC)c(=O)cc1[C@@H](NC(C)=O)CC2 [COLCHICINE] | 8 nM | 9 nM | half-life [3]: > 60 min; Activity (Kelly [4]): Active; Activity (CHP-134 [5]): Active; Activity (Kelly [6]): Active; Activity (CHP-134 [7]): Active
4 | COc1c(F)cc(-c2nccn3cc(-c4ccc(C)cc4)nc23)cc1F | 175 nM | 402 nM | Activity (Kelly [8]): inactive; Activity (CHP-134 [9]): inactive; half-life [3]: 36.1 min; inhibition (Tubulin (Homo sapiens) [10]): Active; Activity (Kelly [11]): inactive; Activity (Kelly [12]): inactive; Activity (CHP-134 [13]): inactive; Activity (SK-N-BE(2)-C): Active; Activity (Tubulin (Homo sapiens) [14]): inactive
5 | COc1cc(-c2cccn3cc(-c4ccc(C)cc4)nc23)cc(OC)c1OC | 152 nM | 217 nM | inhibition (Tubulin (Homo sapiens) [10]): Active
6 | COc1cc(-c2cc(C)cn3cc(-c4ccc(C)cc4)nc23)cc(OC)c1OC | 381 nM | 717 nM | –
7 | COc1cc(-c2nccn3cc(-c4ccc(C)cc4)nc23)cc(OC)c1OC | 7 nM | 12 nM | half-life [3]: 26 min; inhibition (Tubulin (Homo sapiens) [10]): Active; Activity (Kelly [15]): Active; Activity (CHP-134 [16]): Active; Activity (Kelly [4]): Active; Activity (CHP-134 [5]): Active; Activity (Kelly [6]): Active; Activity (CHP-134 [7]): Active; Activity (SK-N-BE(2)-C): Active; Activity (Tubulin (Homo sapiens) [17]): Active
8 | COc1cc(-c2cccn3cc(-c4ccc(F)cc4)nc23)cc(OC)c1OC | 1610 nM | 3000 nM | –
9 | Cc1ccc(-c2cn3ccnc(-c4cc(Cl)c(F)c(Cl)c4)c3n2)cc1 | > 2500 nM | > 2500 nM | –
10 | COc1cc(-c2cccn3cc(-c4ccc(C(F)(F)F)cc4)nc23)cc(OC)c1OC | 2090 nM | > 5000 nM | –
11 | COc1ccc(-c2cn3cccc(-c4cc(OC)c(OC)c(OC)c4)c3n2)cc1 | 511 nM | 1370 nM | –
12 | COc1c(Br)cc(-c2nccn3cc(-c4ccc(C)cc4)nc23)cc1Br | 469 nM | 504 nM | –
13 | Cc1ccc(-c2cn3ccnc(-c4cc(F)cc(F)c4)c3n2)cc1 | 474 nM | 438 nM | –
14 | COc1c(Cl)cc(-c2nccn3cc(-c4ccc(C)cc4)nc23)cc1Cl | 79 nM | 165 nM | inhibition (Tubulin (Homo sapiens) [10]): Active; Activity (SK-N-BE(2)-C): Active
